# Measured values taken from ChEMBL document CHEMBL5724801, “EUbOPEN Chemogenomics Library - Multiplex” (2024).
# Where “and” joins values, the source holds several entries; their conditions need not be identical. Equal values may be shown once.
# Tested on: HEK-293T
# Test: Multiplex assay against HEK293T
# Assay type: toxicity, cell-based
# Conditions: human
# Method in brief: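 Cells stained live at seeding with Hoechst33342, BioTracker Green Microtubule Cytoskeleton Dye, MitoTracker Red and Annexin V Alexa Fluor 680 were imaged on a CQ1 microscope at 37°C and 5% CO2 after compound addition. Their classification by CellPathfinder machine-learning gating ran from Hoechst high-intensity objects versus normal cells, to healthy, pyknosed or fragmented nuclei among normal cells, to mitotic or apoptotic among pyknosed cells. Tubulin, mitochondrial-mass and membrane-permeability phenotypes are per cents of healthy-nucleus cells.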
# [1] = 12 h, 10 µM, compound concentration 10 uM
# [2] = 24 h, 10 µM, compound concentration 10 uM
# [3] = 48 h, 10 µM, compound concentration 10 uM
# [4] = 12 h, 1 µM, compound concentration 1 uM
# [5] = 24 h, 1 µM, compound concentration 1 uM
# [6] = 48 h, 1 µM, compound concentration 1 uM
compound,measurement,setting,value
CC(=O)O[C@H]1C(=O)[C@@]2(C)[C@H]([C@H](OC(=O)c3ccccc3)[C@]3(O)C[C@H](OC(=O)[C@H](O)[C@@H](NC(=O)c4ccccc4)c4ccccc4)C(C)=C1C3(C)C)[C@]1(OC(C)=O)CO[C@@H]1C[C@@H]2O [PACLITAXEL],Population Apoptotic (%),[1],41% and 56%
same,Population Fragmented Nuclei (%),[1],7% and 5%
same,Population Healthy Nuclei (%),[1],74% and 64%
same,Population Hoechst High Intensity Objects (%),[1],16% and 14%
same,Population Membrane Permeable-Phenotype (%),[1],0%
same,Population Mitochondria Different-Phenotype (%),[1],79% and 84%
same,Population Mitotic Cells (%),[1],58% and 43%
same,Population Normal (%),[1],83% and 85%
same,Population Pyknosed Nuclei (%),[1],17% and 29%
same,Population Tubulin-Different-Phenotype (%),[1],11% and 16%
same,Population Apoptotic (%),[2],35% and 47%
same,Population Fragmented Nuclei (%),[2],10% and 8%
same,Population Healthy Nuclei (%),[2],70% and 73%
same,Population Hoechst High Intensity Objects (%),[2],16% and 15%
same,Population Membrane Permeable-Phenotype (%),[2],0%
same,Population Mitochondria Different-Phenotype (%),[2],72% and 82%
same,Population Mitotic Cells (%),[2],64% and 52%
same,Population Normal (%),[2],83% and 84%
same,Population Pyknosed Nuclei (%),[2],18% and 17%
same,Population Tubulin-Different-Phenotype (%),[2],8% and 16%
same,Population Apoptotic (%),[3],29% and 69%
same,Population Fragmented Nuclei (%),[3],15% and 10%
same,Population Healthy Nuclei (%),[3],68% and 70%
same,Population Hoechst High Intensity Objects (%),[3],11%
same,Population Membrane Permeable-Phenotype (%),[3],0%
same,Population Mitochondria Different-Phenotype (%),[3],64% and 70%
same,Population Mitotic Cells (%),[3],70% and 30%
same,Population Normal (%),[3],88%
same,Population Pyknosed Nuclei (%),[3],15% and 19%
same,Population Tubulin-Different-Phenotype (%),[3],2% and 11%
CCOc1c2c(c(OCC)c3ncccc13)CN(c1ccc(CS(=O)(=O)NC(=O)Cc3ccccc3OC)cc1C)C2=O,Population Apoptotic (%),[4],33% and 35%
same,Population Fragmented Nuclei (%),[4],3% and 5%
same,Population Healthy Nuclei (%),[4],81% and 82%
same,Population Hoechst High Intensity Objects (%),[4],6% and 5%
same,Population Membrane Permeable-Phenotype (%),[4],0%
same,Population Mitochondria Different-Phenotype (%),[4],43% and 54%
same,Population Mitotic Cells (%),[4],66% and 64%
same,Population Normal (%),[4],93% and 94%
same,Population Pyknosed Nuclei (%),[4],14% and 12%
same,Population Tubulin-Different-Phenotype (%),[4],31% and 16%
same,Total Cell Count,[4],356 and 355
same,Population Apoptotic (%),[1],45% and 53%
same,Population Fragmented Nuclei (%),[1],9% and 7%
same,Population Healthy Nuclei (%),[1],78% and 76%
same,Population Hoechst High Intensity Objects (%),[1],4% and 9%
same,Population Membrane Permeable-Phenotype (%),[1],0%
same,Population Mitochondria Different-Phenotype (%),[1],49% and 72%
same,Population Mitotic Cells (%),[1],54% and 46%
same,Population Normal (%),[1],95% and 90%
same,Population Pyknosed Nuclei (%),[1],12% and 16%
same,Population Tubulin-Different-Phenotype (%),[1],34% and 29%
same,Total Cell Count,[1],367 and 362
same,Population Apoptotic (%),[5],35% and 27%
same,Population Fragmented Nuclei (%),[5],11% and 5%
same,Population Healthy Nuclei (%),[5],73% and 85%
same,Population Hoechst High Intensity Objects (%),[5],5% and 3%
same,Population Membrane Permeable-Phenotype (%),[5],0%
same,Population Mitochondria Different-Phenotype (%),[5],28% and 27%
same,Population Mitotic Cells (%),[5],64% and 72%
same,Population Normal (%),[5],94% and 96%
same,Population Pyknosed Nuclei (%),[5],14% and 8%
same,Population Tubulin-Different-Phenotype (%),[5],20% and 10%
same,Total Cell Count,[5],462 and 473
same,Population Apoptotic (%),[2],18% and 32%
same,Population Fragmented Nuclei (%),[2],10% and 8%
same,Population Healthy Nuclei (%),[2],75% and 82%
same,Population Hoechst High Intensity Objects (%),[2],4% and 8%
same,Population Membrane Permeable-Phenotype (%),[2],0% and 1%
same,Population Mitochondria Different-Phenotype (%),[2],36% and 49%
same,Population Mitotic Cells (%),[2],81% and 67%
same,Population Normal (%),[2],95% and 91%
same,Population Pyknosed Nuclei (%),[2],14% and 9%
same,Population Tubulin-Different-Phenotype (%),[2],28% and 17%
same,Total Cell Count,[2],446 and 481
same,Population Apoptotic (%),[6],29% and 33%
same,Population Fragmented Nuclei (%),[6],13% and 11%
same,Population Healthy Nuclei (%),[6],79% and 83%
same,Population Hoechst High Intensity Objects (%),[6],3% and 1%
same,Population Membrane Permeable-Phenotype (%),[6],0%
same,Population Mitochondria Different-Phenotype (%),[6],20% and 14%
same,Population Mitotic Cells (%),[6],70% and 66%
same,Population Normal (%),[6],96% and 98%
same,Population Pyknosed Nuclei (%),[6],6% and 5%
same,Population Tubulin-Different-Phenotype (%),[6],13% and 7%
same,Total Cell Count,[6],822 and 770
same,Population Apoptotic (%),[3],41% and 33%
same,Population Fragmented Nuclei (%),[3],13% and 12%
same,Population Healthy Nuclei (%),[3],78% and 81%
same,Population Hoechst High Intensity Objects (%),[3],4% and 3%
same,Population Membrane Permeable-Phenotype (%),[3],1% and 0%
same,Population Mitochondria Different-Phenotype (%),[3],32% and 22%
same,Population Mitotic Cells (%),[3],58% and 66%
same,Population Normal (%),[3],95% and 96%
same,Population Pyknosed Nuclei (%),[3],8% and 6%
same,Population Tubulin-Different-Phenotype (%),[3],16% and 11%
same,Total Cell Count,[3],631 and 724
COc1c(Nc2ccc(S(C)(=O)=O)nc2C)ncnc1OC1CCN(C(=O)OC(C)C)CC1 [ADP-597],Population Apoptotic (%),[4],29% and 38%
same,Population Fragmented Nuclei (%),[4],5% and 4%
same,Population Healthy Nuclei (%),[4],78% and 80%
same,Population Hoechst High Intensity Objects (%),[4],6% and 3%
same,Population Membrane Permeable-Phenotype (%),[4],0%
same,Population Mitochondria Different-Phenotype (%),[4],47% and 62%
same,Population Mitotic Cells (%),[4],70% and 62%
same,Population Normal (%),[4],93% and 96%
same,Population Pyknosed Nuclei (%),[4],16% and 14%
same,Population Tubulin-Different-Phenotype (%),[4],36% and 25%
same,Total Cell Count,[4],430 and 347
same,Population Apoptotic (%),[1],47%
same,Population Fragmented Nuclei (%),[1],7%
same,Population Healthy Nuclei (%),[1],75% and 72%
same,Population Membrane Permeable-Phenotype (%),[1],0%
same,Population Mitochondria Different-Phenotype (%),[1],70% and 71%
same,Population Mitotic Cells (%),[1],52%
same,Population Normal (%),[1],91% and 74%
same,Population Pyknosed Nuclei (%),[1],17% and 20%
same,Population Tubulin-Different-Phenotype (%),[1],44% and 36%
same,Total Cell Count,[1],302 and 238
same,Population Apoptotic (%),[5],23% and 30%
same,Population Fragmented Nuclei (%),[5],7% and 6%
same,Population Healthy Nuclei (%),[5],81% and 84%
same,Population Hoechst High Intensity Objects (%),[5],2% and 3%
same,Population Membrane Permeable-Phenotype (%),[5],0% and 1%
same,Population Mitochondria Different-Phenotype (%),[5],20% and 34%
same,Population Mitotic Cells (%),[5],76% and 69%
same,Population Normal (%),[5],97% and 96%
same,Population Pyknosed Nuclei (%),[5],11% and 9%
same,Population Tubulin-Different-Phenotype (%),[5],16% and 15%
same,Total Cell Count,[5],587 and 447
same,Population Apoptotic (%),[2],44% and 63%
same,Population Fragmented Nuclei (%),[2],9% and 11%
same,Population Healthy Nuclei (%),[2],74% and 71%
same,Population Hoechst High Intensity Objects (%),[2],7% and 21%
same,Population Membrane Permeable-Phenotype (%),[2],0%
same,Population Mitochondria Different-Phenotype (%),[2],58% and 54%
same,Population Mitotic Cells (%),[2],55% and 36%
same,Population Normal (%),[2],92% and 78%
same,Population Pyknosed Nuclei (%),[2],15% and 17%
same,Population Tubulin-Different-Phenotype (%),[2],38% and 25%
same,Total Cell Count,[2],355 and 300
same,Population Apoptotic (%),[6],25% and 36%
same,Population Fragmented Nuclei (%),[6],13%
same,Population Healthy Nuclei (%),[6],78% and 77%
same,Population Hoechst High Intensity Objects (%),[6],2% and 5%
same,Population Membrane Permeable-Phenotype (%),[6],0% and 1%
same,Population Mitochondria Different-Phenotype (%),[6],18% and 23%
same,Population Mitotic Cells (%),[6],75% and 63%
same,Population Normal (%),[6],97% and 94%
same,Population Pyknosed Nuclei (%),[6],8% and 9%
same,Population Tubulin-Different-Phenotype (%),[6],13% and 14%
same,Total Cell Count,[6],924 and 590
same,Population Apoptotic (%),[3],35% and 43%
same,Population Fragmented Nuclei (%),[3],15% and 13%
same,Population Healthy Nuclei (%),[3],73%
same,Population Hoechst High Intensity Objects (%),[3],4% and 10%
same,Population Membrane Permeable-Phenotype (%),[3],0%
same,Population Mitochondria Different-Phenotype (%),[3],38% and 32%
same,Population Mitotic Cells (%),[3],64% and 56%
same,Population Normal (%),[3],95% and 89%
same,Population Pyknosed Nuclei (%),[3],11% and 12%
same,Population Tubulin-Different-Phenotype (%),[3],23% and 18%
same,Total Cell Count,[3],494 and 392
